Measured values from ChEMBL document CHEMBL3804821, “Design and synthesis of some novel 4-Chloro-N-(4-(1-(2-(2-cyanoacetyl)hydrazono)ethyl)phenyl) benzenesulfonamide derivatives as anticancer and radiosensitizing agents” (Eur J Med Chem, 2016).

Key:
[1] = test system: HepG2; assay: Cytotoxicity against human HepG2 cells assessed as surviving fraction at 100 uM after 48 hrs by SRB assay relative to control; assay type: functional
In short: (§1)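 Cells seeded at 10^4/well and allowed to attach for 24 h. Compounds dissolved in DMSO, diluted with saline, and added at 12.5, 25, 50 and 100 µM in triplicate wells. Exposure 48 h, 37 °C, 5% CO2. Cells then TCA-fixed and stained 30 min with 0.4% SRB in 1% acetic acid, washed four times with 1% acetic acid, and dye recovered in Tris-EDTA. Absorbance read and surviving fraction plotted against concentration to obtain IC50.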

[2] = test system: HepG2; assay: Cytotoxicity against human HepG2 cells assessed as surviving fraction at 12.5 uM after 48 hrs by SRB assay relative to control; assay type: functional; in short: as §1
[3] = test system: HepG2; assay: Cytotoxicity against human HepG2 cells assessed as surviving fraction at 50 uM after 48 hrs by SRB assay relative to control; assay type: functional; in short: as §1
[4] = test system: HepG2; assay: Cytotoxicity against human HepG2 cells assessed as cell viability after 48 hrs by SRB assay; assay type: functional, cell-based; details: HepG2, 48 h; in short: as §1
[5] = test system: HepG2; assay: Cytotoxicity against human HepG2 cells assessed as surviving fraction at 25 uM after 48 hrs by SRB assay relative to control; assay type: functional; in short: as §1
[6] = test system: HepG2; assay: Cytotoxicity against human HepG2 cells assessed as surviving fraction at 100 uM treated for 2 hrs followed by gamma irradiation of 8 Gy with dosage rate of 0.758 rad/sec for 17.73 mins measured after 48 hrs by SRB assay relative to control; assay type: functional
In short: (§2)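 Cells seeded at 10^4/well for 24 h, then given compound at 12.5, 25, 50 or 100 µM. After 2 h, a single 8 Gy γ-ray dose was delivered (0.758 rad/sec, 17.73 min). Cells fixed 48 h after irradiation and stained with 0.4% SRB in 1% acetic acid, read at 570 nm. Surviving fraction reported as mean ± standard error and analysed by 1-way ANOVA; IC50 taken from the survival curve.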

[7] = test system: HepG2; assay: Cytotoxicity against human HepG2 cells assessed as surviving fraction at 25 uM treated for 2 hrs followed by gamma irradiation of 8 Gy with dosage rate of 0.758 rad/sec for 17.73 mins measured after 48 hrs by SRB assay relative to control; assay type: functional; in short: as §2
[8] = test system: HepG2; assay: Cytotoxicity against human HepG2 cells assessed as surviving fraction at 50 uM treated for 2 hrs followed by gamma irradiation of 8 Gy with dosage rate of 0.758 rad/sec for 17.73 mins measured after 48 hrs by SRB assay relative to control; assay type: functional; in short: as §2
[9] = test system: HepG2; assay: Cytotoxicity against human HepG2 cells assessed as surviving fraction at 12.5 uM treated for 2 hrs followed by gamma irradiation of 8 Gy with dosage rate of 0.758 rad/sec for 17.73 mins measured after 48 hrs by SRB assay relative to control; assay type: functional; in short: as §2
[10] = test system: HepG2; assay: Cytotoxicity against human HepG2 cells assessed as cell viability treated for 2 hrs followed by gamma irradiation of 8 Gy with dosage rate of 0.758 rad/sec for 17.73 mins measured after 48 hrs by SRB assay; assay type: functional, cell-based; details: HepG2, light or radiation study; in short: as §2
[11] = test system: HepG2; assay: Potency index, ratio of doxorubicin IC50 to compound IC50 for human HepG2 cells; assay type: functional

Work on `CCOC(=O)c1c(-c2ccc(N(C)C)cc2)c(C#N)c(=O)n(/N=C(\C)c2ccc(NS(=O)(=O)c3ccc(Cl)cc3)cc2)c1N` yielded a Ratio [1] of 0.196, a Ratio [2] of 0.653 and a Ratio [3] of 0.396. For the same molecule, the IC50 [4] was 21 µM and the Ratio [5] was 0.432.
In the case of `CCOC(=O)c1c(-c2ccco2)c(C#N)c(=O)n(/N=C(\C)c2ccc(NS(=O)(=O)c3ccc(Cl)cc3)cc2)c1N`, the Ratio [1] is reported as 0.342, the Ratio [2] is reported as 0.413 and the Ratio [6] is reported as 0.1. The Ratio [3] was 0.37, the Ratio [7] was 0.22 and the Ratio [8] was 0.1. The IC50 [4] was 10.3 µM, the Ratio [9] was 0.32 and the IC50 [10] was 8.8 µM. The Ratio [5] was 0.367.
Molecule `CCOC(=O)c1c(-c2ccc(Cl)cc2)c(C#N)c(=O)n(/N=C(\C)c2ccc(NS(=O)(=O)c3ccc(Cl)cc3)cc2)c1N` has a Ratio [1] of 0.314, a Ratio [2] of 0.555 and a Ratio [3] of 0.394. The IC50 [4] was 20.2 µM and the Ratio [5] was 0.463.
`CCOC(=O)c1c(-c2ccccc2)c(C#N)c(=O)n(/N=C(\C)c2ccc(NS(=O)(=O)c3ccc(Cl)cc3)cc2)c1N` gave a Ratio [1] of 0.179, a Ratio [2] of 0.617 and a Ratio [3] of 0.212. It also gave an IC50 [4] of 16.8 µM and a Ratio [5] of 0.287.
`CCOC(=O)c1c(-c2ccc3c(c2)OCO3)c(C#N)c(=O)n(/N=C(\C)c2ccc(NS(=O)(=O)c3ccc(Cl)cc3)cc2)c1N` gave a Ratio [1] of 0.134, a Ratio [2] of 0.691 and a Ratio [3] of 0.373. The IC50 [4] was 37 µM and the Ratio [5] was 0.606.
`C/C(=N\NC(=O)C(C#N)C(=S)S)c1ccc(NS(=O)(=O)c2ccc(Cl)cc2)cc1` (stereo not given) gave a Ratio [1] of 0.248, a Ratio [2] of 0.542 and a Ratio [3] of 0.387. It also gave an IC50 [4] of 17.5 µM and a Ratio [5] of 0.448.
Work on `CCOC(=O)c1c(-c2cccc([N+](=O)[O-])c2)c(C#N)c(=O)n(/N=C(\C)c2ccc(NS(=O)(=O)c3ccc(Cl)cc3)cc2)c1N` yielded a Ratio [1] of 0.298, a Ratio [2] of 0.661 and a Ratio [3] of 0.381. The IC50 [4] was 29.7 µM and the Ratio [5] was 0.524.
`CCOC(=O)c1c(-c2ccc(OC)cc2)c(C#N)c(=O)n(/N=C(\C)c2ccc(NS(=O)(=O)c3ccc(Cl)cc3)cc2)c1N` was tested, and the Ratio [1] was 0.147, the Ratio [2] was 0.651 and the Ratio [3] was 0.613. For the same molecule, the IC50 [4] was 61.7 µM and the Ratio [5] was 0.637.
`CCOC(=O)c1c(/C=C/c2ccccc2)c(C#N)c(=O)n(/N=C(\C)c2ccc(NS(=O)(=O)c3ccc(Cl)cc3)cc2)c1N` showed a Ratio [1] of 0.114, a Ratio [2] of 0.414 and a Ratio [3] of 0.275. The IC50 [4] was 10.7 µM and the Ratio [5] was 0.336.
In the case of `CSC(SC)=C(C#N)C(=O)N/N=C(\C)c1ccc(NS(=O)(=O)c2ccc(Cl)cc2)cc1`, the Ratio [1] is reported as 0.266, the Ratio [2] is reported as 0.579 and the Ratio [3] is reported as 0.329. For the same molecule, the IC50 [4] was 19.4 µM and the Ratio [5] was 0.44.
For `CCOC(=O)c1c(-c2ccccc2OC)c(C#N)c(=O)n(/N=C(\C)c2ccc(NS(=O)(=O)c3ccc(Cl)cc3)cc2)c1N`, the Ratio [1] was 0.087, the Ratio [2] was 0.489 and the Ratio [3] was 0.105. The IC50 [4] was 11.4 µM and the Ratio [5] was 0.129.
`CCOC(=O)c1c(-c2ccccc2Cl)c(C#N)c(=O)n(/N=C(\C)c2ccc(NS(=O)(=O)c3ccc(Cl)cc3)cc2)c1N` gave a Ratio [1] of 0.192, a Ratio [2] of 0.488 and a Ratio [3] of 0.342. For the same molecule, the IC50 [4] was 11.4 µM and the Ratio [5] was 0.545.
Work on `C/C(=N\NC(=O)CC#N)c1ccc(NS(=O)(=O)c2ccc(Cl)cc2)cc1` yielded a Ratio [1] of 0.064, a Ratio [2] of 0.18 and a Ratio [6] of 0.11. It also gave a Ratio [3] of 0.078, a Ratio [7] of 0.25 and a Ratio [8] of 0.12. For the same molecule, the IC50 [4] was 8 µM, the “Ratio IC50” value [11] was 4 and the Ratio [9] was 0.26. The IC50 [10] was 6.5 µM and the Ratio [5] was 0.159.
With `CCOC(=O)c1c(-c2ccc([N+](=O)[O-])cc2)c(C#N)c(=O)n(/N=C(\C)c2ccc(NS(=O)(=O)c3ccc(Cl)cc3)cc2)c1N` the Ratio [1] was 0.212, the Ratio [2] was 0.713 and the Ratio [3] was 0.483. It also gave an IC50 [4] of 41.1 µM and a Ratio [5] of 0.586.
`CCO/C=C(\C#N)C(=O)N/N=C(\C)c1ccc(NS(=O)(=O)c2ccc(Cl)cc2)cc1` was tested, and the Ratio [1] was 0.222, the Ratio [2] was 0.556 and the Ratio [3] was 0.228. The IC50 [4] was 16.8 µM and the Ratio [5] was 0.406.
In the case of `CCOC(=O)c1c(-c2ccc(C)cc2)c(C#N)c(=O)n(/N=C(\C)c2ccc(NS(=O)(=O)c3ccc(Cl)cc3)cc2)c1N`, the Ratio [1] is reported as 0.107, the Ratio [2] is reported as 0.264 and the Ratio [6] is reported as 0.11. It also gave a Ratio [3] of 0.214, a Ratio [7] of 0.15 and a Ratio [8] of 0.12. For the same molecule, the IC50 [4] was 8.38 µM, the Ratio [9] was 0.18 and the IC50 [10] was 7.3 µM. The Ratio [5] was 0.25.
`C/C(=N\NC(=O)/C(C#N)=C/N(C)C)c1ccc(NS(=O)(=O)c2ccc(Cl)cc2)cc1` was tested, and the Ratio [1] was 0.281, the Ratio [2] was 0.642 and the Ratio [3] was 0.311. For the same molecule, the IC50 [4] was 19.4 µM and the Ratio [5] was 0.386.
Work on `COc1cccc2c1C(=O)c1c(O)c3c(c(O)c1C2=O)C[C@@](O)(C(=O)CO)C[C@@H]3O[C@H]1C[C@H](N)[C@H](O)[C@H](C)O1` [DOXORUBICIN] yielded a Ratio [1] of 0.13, a Ratio [2] of 0.551 and a Ratio [3] of 0.139. It also gave a Ratio [5] of 0.48.
